Assay results: ChEMBL document CHEMBL4373678, “Development of hydroxamate-based histone deacetylase inhibitors of bis-substituted aromatic amides with antitumor activities” (Medchemcomm, 2019)
Each block holds one compound with its values, some of them ahead of it. Active and inactive are the calls of the source. The rule behind the calls is not given here.

Experiments:
[1] = organism: Homo sapiens; conditions: at 0.5 µM;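 also: HDAC activity measured in a nuclear extract, with percent inhibition expressed against control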
[2] = target: T1, Histone deacetylase 1 (Homo sapiens, UniProt Q13547); experiment: Potency index, ratio of SAHA IC50 to compound IC50 for inhibition of recombinant HDAC1 (unknown origin) expressed in baculovirus expression system
T1 sequence (Q13547 whole entry): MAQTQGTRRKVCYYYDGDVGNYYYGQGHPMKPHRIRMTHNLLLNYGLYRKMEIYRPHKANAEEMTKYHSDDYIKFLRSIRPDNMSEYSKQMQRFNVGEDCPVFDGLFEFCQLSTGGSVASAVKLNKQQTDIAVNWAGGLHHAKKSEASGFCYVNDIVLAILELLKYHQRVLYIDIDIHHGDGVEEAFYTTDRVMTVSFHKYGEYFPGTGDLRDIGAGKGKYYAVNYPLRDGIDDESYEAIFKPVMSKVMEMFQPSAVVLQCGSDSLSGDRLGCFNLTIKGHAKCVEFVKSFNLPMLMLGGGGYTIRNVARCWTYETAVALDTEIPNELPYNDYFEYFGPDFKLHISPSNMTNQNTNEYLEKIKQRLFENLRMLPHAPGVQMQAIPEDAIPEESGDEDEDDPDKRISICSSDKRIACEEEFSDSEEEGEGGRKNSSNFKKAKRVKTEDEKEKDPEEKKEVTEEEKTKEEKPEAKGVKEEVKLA

[3] = tested on: BEAS-2B; experiment: Cytotoxicity against human BEAS2B cells assessed as reduction in cell viability after 48 hrs by SRB assay; format: ADME, cell-based
[4] = tested on: A549; experiment: Antiproliferative activity against human A549 cells assessed as reduction in cell viability after 48 hrs by SRB assay; format: functional, cell-based; conditions: A549, 48 h
Summary of the method: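 A549 cells in RPMI 1640 with 10% FBS at 37 °C, 5% CO₂, seeded 24 h before treatment at various concentrations. Cells were fixed with 10% TCA for 1 h at 4 °C and stained with 0.4% SRB for 5 min at room temperature. After 1% acetic acid washes, dye was dissolved in 10 mM Tris and A540 read. IC50 from three independent experiments in triplicate, mean ± SD.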

[5] = tested on: MDA-MB-231; experiment: Antiproliferative activity against human MDA-MB-231 cells assessed as reduction in cell viability after 48 hrs by SRB assay; format: functional, cell-based; conditions: MDA-MB-231, 48 h
[6] = tested on: MCF7; experiment: Antiproliferative activity against human MCF7 cells assessed as reduction in cell viability after 48 hrs by SRB assay; format: functional, cell-based; conditions: MCF7, 48 h
[7] = target: T1, Histone deacetylase 1; experiment: Inhibition of recombinant HDAC1 (unknown origin) expressed in baculovirus expression system using Ac-peptide-AMC as substrate preincubated for 15 mins followed by substrate addition by fluorescence based protease coupled assay
[8] = tested on: MCF-10A; experiment: Cytotoxicity against human MCF10A cells assessed as reduction in cell viability after 48 hrs by SRB assay; format: ADME, cell-based
[9] = Cytotoxicity against human MCF10F cells assessed as reduction in cell viability after 48 hrs by SRB assay; format: ADME, cell-based; conditions: MCF-10F
[10] = tested on: A549; experiment: Induction of apoptosis in human A549 cells assessed as viable cells at 5 uM after 72 hrs by Annexin V-phycoerythrin/7-AAD staining based flow cytometric analysis (reference value: 96.57%); format: functional
[11] = tested on: A549; experiment: Induction of apoptosis in human A549 cells assessed as late apoptotic cells at 5 uM after 72 hrs by Annexin V-phycoerythrin/7-AAD staining based flow cytometric analysis (reference value: 1.84%); format: functional
[12] = target: T1, Histone deacetylase 1; experiment: Inhibition of HDAC1 in human A549 cells assessed as increase in H4 acetylation after 24 hrs by immunoblot analysis; format: cell-based
Summary of the method: (§1)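 A549 cells exposed to 1.0, 2.5 and 5.0 µM for 24 h, then immunoblotted for acetylated histone H3 and H4. RIPA lysates (35 µg) run on 15% SDS-PAGE and transferred to PVDF. Primary antibody 1:1000 overnight at 4 °C, HRP secondary 1:20000, ECL. Densitometry relative to β-actin; three independent experiments.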

[13] = tested on: A549; experiment: Induction of apoptosis in human A549 cells assessed as necrotic cells at 1 uM after 72 hrs by Annexin V-phycoerythrin/7-AAD staining based flow cytometric analysis (reference value: 0.45%); format: functional
[14] = tested on: A549; experiment: Induction of apoptosis in human A549 cells assessed as increase in PARP cleavage at 1 to 5 uM after 48 hrs by Western blot analysis; format: functional, cell-based
Summary of the method: (§2)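 A549 cells treated at the indicated concentrations for 48 h, then blotted for cleaved caspase-3 and cleaved PARP. RIPA lysis; 35 µg protein on 15% SDS-PAGE, transferred to PVDF. Blocked in 5% milk/PBST; primary antibody 1:1000 overnight at 4 °C, HRP secondary 1:20000 for 1 h, ECL. Bands quantified by densitometry versus β-actin; three separate experiments.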

[15] = tested on: A549; experiment: Induction of apoptosis in human A549 cells assessed as early apoptotic cells at 1 uM after 72 hrs by Annexin V-phycoerythrin/7-AAD staining based flow cytometric analysis (reference value: 1.13%); format: functional
[16] = target: T1, Histone deacetylase 1; experiment: Inhibition of HDAC1 in human A549 cells assessed as increase in H3 acetylation after 24 hrs by immunoblot analysis; format: cell-based
Summary of the method: as §1

[17] = tested on: A549; experiment: Induction of apoptosis in human A549 cells assessed as necrotic cells at 2.5 uM after 72 hrs by Annexin V-phycoerythrin/7-AAD staining based flow cytometric analysis (reference value: 0.45%); format: functional
[18] = tested on: A549; experiment: Induction of apoptosis in human A549 cells assessed as late apoptotic cells at 2.5 uM after 72 hrs by Annexin V-phycoerythrin/7-AAD staining based flow cytometric analysis (reference value: 1.84%); format: functional
[19] = tested on: A549; experiment: Induction of G2/M cell cycle arrest in human A549 cells assessed as decrease in CDK1 expression at 1 to 2.5 uM by Western blot analysis; format: functional, cell-based
Summary of the method: (§3)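 Cell-cycle arm: A549 whole-cell lysates probed for CDK1 and cyclin B. Lysis in RIPA buffer; 35 µg protein run on 15% SDS-PAGE and blotted to PVDF. Blocked in 5% milk/PBST; primary antibody 1:1000 at 4 °C overnight, HRP secondary 1:20000 for 1 h at room temperature, ECL detection. Densitometry relative to β-actin; three separate experiments.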

[20] = tested on: A549; experiment: Induction of apoptosis in human A549 cells after 72 hrs by Annexin V-phycoerythrin/7-AAD staining based flow cytometric analysis; format: functional, cell-based
[21] = tested on: A549; experiment: Induction of G2/M cell cycle arrest in human A549 cells assessed as decrease in CyclinB1 expression at 1 to 2.5 uM by Western blot analysis; format: functional, cell-based
Summary of the method: as §3

[22] = tested on: A549; experiment: Antimetastatic activity in human A549 cells reduction in cell migration after 24 hrs by wound healing assay; format: functional, cell-based
Summary of the method: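 A549 cells (1.5x10⁵) plated in 6-well dishes and grown overnight to confluent monolayers. Monolayers were wounded with a pipette tip, then treated at various concentrations for 24 h. Wounds were photographed at 0, 12 and 24 h and migration distance measured. Result is % wound closure relative to 0 h. Triplicate, repeated three times.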

[23] = tested on: A549; experiment: Induction of apoptosis in human A549 cells assessed as early apoptotic cells at 5 uM after 72 hrs by Annexin V-phycoerythrin/7-AAD staining based flow cytometric analysis (reference value: 1.13%); format: functional
[24] = tested on: A549; experiment: Induction of apoptosis in human A549 cells assessed as necrotic cells at 5 uM after 72 hrs by Annexin V-phycoerythrin/7-AAD staining based flow cytometric analysis (reference value: 0.45%); format: functional
[25] = tested on: A549; experiment: Induction of apoptosis in human A549 cells assessed as early apoptotic cells at 2.5 uM after 72 hrs by Annexin V-phycoerythrin/7-AAD staining based flow cytometric analysis (reference value: 1.13%); format: functional
[26] = tested on: A549; experiment: Induction of apoptosis in human A549 cells assessed as late apoptotic cells at 1 uM after 72 hrs by Annexin V-phycoerythrin/7-AAD staining based flow cytometric analysis (reference value: 1.84%); format: functional
[27] = tested on: A549; experiment: Inhibition of colony formation in human A549 cells at 1 to 2.5 uM after 7 days by crystal violet staining based assay; format: functional, cell-based
Summary of the method: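 A549 cells plated at 800 per 35 mm dish and treated for one week, with medium replenished every 24 h. Cells were washed with PBS, fixed in methanol and stained with 1% crystal violet for 15 min. Colonies were counted. Triplicate, repeated three times.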

[28] = tested on: A549; experiment: Induction of apoptosis in human A549 cells assessed as increase in caspase-3 cleavage at 1 to 5 uM after 48 hrs by Western blot analysis; format: functional, cell-based
Summary of the method: as §2

[29] = tested on: A549; experiment: Induction of cell cycle arrest in human A549 cells assessed as accumulation at G2/M phase at 5 uM after 24 hrs by PI/RNaseA staining based flow cytometry analysis relative to control; format: functional
Summary of the method: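 A549 cells treated for 24 h, with vehicle as control. Cells were fixed in 70% ice-cold ethanol overnight at −20 °C, then stained with PI containing RNase A for 30 min at 37 °C. DNA content was read by flow cytometry. Mean ± SD of phase percentages from three independent experiments.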

[30] = tested on: A549; experiment: Induction of apoptosis in human A549 cells assessed as viable cells at 1 uM after 72 hrs by Annexin V-phycoerythrin/7-AAD staining based flow cytometric analysis (reference value: 96.57%); format: functional; conditions: A549, 72 h, read-out: Activity
[31] = tested on: A549; experiment: Induction of apoptosis in human A549 cells assessed as viable cells at 2.5 uM after 72 hrs by Annexin V-phycoerythrin/7-AAD staining based flow cytometric analysis (reference value: 96.57%); format: functional; conditions: A549, 72 h, read-out: Activity

SMILES: COc1ccccc1N(Cc1cccc(NC(=O)Cc2ccccc2)c1)C(=O)CCCCCC(=O)NO
- inhibition [1]: 37%

SMILES: COc1ccccc1N(Cc1cccc(C(=O)NCCCCCCc2ccccc2)c1)C(=O)CCCCCC(=O)NO
- inhibition [1]: 4%

SMILES: COc1ccccc1N(Cc1cccc(C(=O)NCCCCc2ccccc2)c1)C(=O)CCCCCC(=O)NO
- inhibition [1]: 15%

SMILES: CCNC(=O)c1cccc(CN(C(=O)CCCCCC(=O)NO)c2ccccc2OC)c1
- inhibition [1]: 20%

SMILES: CCN(CC)C(=O)c1cccc(CN(C(=O)CCCCCC(=O)NO)c2ccccc2OC)c1
- inhibition [1]: 20%

SMILES: O=C(CCCCCCC(=O)Nc1ccccc1)NO [VORINOSTAT]
- Activity [10]: 23.22%
- Activity [11]: 58.86%
- Activity [23]: 16.78%
- Activity [24]: 1.15%
- Activity [29]: 24.97%

SMILES: COc1ccccc1N(Cc1cccc(Br)c1)C(=O)CCCCCC(=O)NO
- inhibition [1]: 21%

SMILES: COc1ccccc1N(Cc1cccc(C(=O)NCCCCCc2ccccc2)c1)C(=O)CCCCCC(=O)NO
- inhibition [1]: 16%

SMILES: COc1ccccc1N(Cc1cccc(C(=O)NCc2ccccc2)c1)C(=O)CCCCCC(=O)NO
- inhibition [1]: 38%

SMILES: CCNC(=O)c1cccc(CN(C(=O)CCCCCC(=O)NO)c2ccc(O)cc2)c1
- inhibition [1]: 21%

SMILES: CCC(=O)Nc1cccc(CN(C(=O)CCCCCC(=O)NO)c2ccccc2OC)c1
- inhibition [1]: 22%

Continued, in another order:

- inhibition [1]: 38%
SMILES: COc1ccccc1N(Cc1cccc(C(=O)NCCc2ccccc2)c1)C(=O)CCCCCC(=O)NO

- inhibition [1]: 36%
SMILES: COc1ccccc1N(Cc1cccc(C(=O)NCCc2ccc(Cl)cc2)c1)C(=O)CCCCCC(=O)NO

- Ratio IC50 [2]: 10.9
- IC50 [4]: 4.05 µM
- IC50 [5]: 7.24 µM
- inhibition [1]: 53%
- IC50 [6]: 7.17 µM
- IC50 [7]: 2.3 nM
SMILES: COc1ccc(N(Cc2cccc(C(=O)NCCc3ccc(F)cc3)c2)C(=O)CCCCCC(=O)NO)cc1
- IC50 [3]: > 20 µM
- IC50 [8]: > 50 µM
- IC50 [9]: > 50 µM

- inhibition [1]: 39%
SMILES: COc1ccccc1N(Cc1cccc(C(=O)NCCc2ccc(F)cc2)c1)C(=O)CCCCCC(=O)NO

- Ratio IC50 [2]: 11.4
- inhibition [12]: Dose-dependent effect
- inhibition [16]: Dose-dependent effect
- IC50 [4]: 2.13 µM
- IC50 [5]: 6.87 µM
- inhibition [1]: 51%
- IC50 [6]: 6.96 µM
- IC50 [7]: 2.2 nM
SMILES: CCNC(=O)c1cccc(CN(C(=O)CCCCCC(=O)NO)c2ccc(OC)cc2)c1
- viability at 5 µM ([10]; Homo sapiens, A549, 72 h, read-out: Activity): 17.7%
- Activity [11]: 57.6%
- IC50 [3]: > 100 µM
- Activity [13]: 0.86%
- Activity [14]: Active
- Activity [15]: 21.86%
- Activity [17]: 1.54%
- Activity [18]: 27.09%
- Activity [19]: Active
- Activity [20]: Dose-dependent effect
- Activity [21]: Active
- Activity [22]: Dose-dependent effect
- Activity [23]: 23.85%
- Activity [24]: 0.89%
- Activity [25]: 29.35%
- Activity [26]: 8.17%
- inhibition [27]: Active
- Activity [28]: Active
- Activity [29]: 40.3%
- IC50 [8]: > 100 µM
- viability at 1 µM [30]: 69.1%
- viability at 2.5 µM [31]: 42%
- IC50 [9]: > 100 µM

- inhibition [1]: 49%
SMILES: COc1ccc(N(Cc2cccc(NC(=O)CCc3ccc(F)cc3)c2)C(=O)CCCCCC(=O)NO)cc1

- inhibition [1]: 34%
SMILES: COc1ccccc1N(Cc1cccc(C(=O)NCCCCc2ccc(F)cc2)c1)C(=O)CCCCCC(=O)NO

- inhibition [1]: 27%
SMILES: COc1ccc(CCNC(=O)c2cccc(CN(C(=O)CCCCCC(=O)NO)c3ccccc3OC)c2)cc1
